# Like-named read-outs stand apart in the source and are kept apart here.
# Columns and labels:
# horse RBCs = assay: In vitro haemolytic assay; type: cell-based
# Theileria equi [1] = assay: Viability test; type: cell-based
# In short: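 After 96 h exposure in the growth assay, treated or untreated infected RBCs were moved into drug-free complete medium with fresh uninfected horse RBCs. Cultured a further 72 h at 37 °C under micro-aerophilic gas, with medium replaced every 24 h. Parasite recrudescence/viability was scored on Giemsa-stained blood smears.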
# Theileria equi [2] = assay: In vitro growth inhibitory assay of Theileria equi in MASP culture; type: cell-based; details: for in vitro growth inhibition versus control well: p < 0.05; for morphological changes observed in treated parasites: in vitro treatment, at 96 h, Giemsa-stained smears; for IC50: read-out: IC50 value for growth inhibition of T. equi
# In short: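 T. equi-infected horse RBCs from MASP culture, diluted to 1% parasitaemia with uninfected ELISA-negative horse RBCs. Medium: M199 with 40% equine serum, antibiotics and 200 μM hypoxanthine. Test compounds at 1–200 μM or 125–1000 nM, triplicate wells, 96 h at 37 °C under 5% CO2/3% O2; drug medium renewed every 24 h. Percent parasitaemia followed over time; IC50 by curve fitting; two-way ANOVA with Bonferroni (p < 0.05).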
# [3] = In vitro cytotoxicity assay; type: cell-based, horse; details: horse, PHA-stimulated horse PBMCs
# horse PBMCs = assay: In vitro cytotoxicity assay; type: cell-based
# [4] = 48 h, 72 h and 96 h, 250 nM–1000 nM
Structure (SMILES),haemolytic activity on horse RBCs (horse RBCs; highest concentration of 2000 μM),parasite multiplication in the viability test (Theileria equi [1]; after 96 h treatment with 500 nM–1000 nM),"in vitro growth inhibition versus control well (Theileria equi [2]; 24 h, 750 and 1000 nM)",in vitro growth inhibition versus control well (Theileria equi [2]; [4]),morphological changes observed in treated parasites (Theileria equi [2]),IC50 (Theileria equi [2]; 96 h of culture) [µM],"haemolytic activity on horse RBCs (horse RBCs; 10 μM–2000 μM, 90 min) [%]",Specific selective index (SSI) with respect to host's RBC (horse RBCs; CC50 on horse RBCs / IC50 on T. equi),parasite multiplication in the viability test (Theileria equi [1]; after 96 h treatment with 50 μM–200 μM),CC50 at 24 h [3] [µM],Specific selective index (SSI) with respect to host's PBMC (horse PBMCs; CC50 on horse PBMCs / IC50 on T. equi),"cytotoxicity to horse PBMCs (horse PBMCs; highest concentration 1000 μM, 24 h)","in vitro growth inhibition versus control well (Theileria equi [2]; 24 h, 100 μM and 200 μM)","in vitro growth inhibition versus control well (Theileria equi [2]; 48 h, 72 h and 96 h, 5 μM–200 μM)","IC50 (Theileria equi [2]; Theileria equi, 96 h) [µM]",parasite multiplication in the viability test (Theileria equi [1]; after 96 h treatment with 750 nM and 1000 nM),"in vitro growth inhibition versus control well (Theileria equi [2]; 24 h, 500, 750 and 1000 nM)"
"CCCCCCCCCCCC[N+](C)(C)C.[Br-] [DDTAB, dodecyl trimethyl ammonium bromide]",more,failed to multiply further,significant difference,significant (p < 0.05) growth inhibition,"devoid of internal structures, showing pycnotic and degenerative appearances",0.47,–,–,–,–,–,–,–,–,–,–,–
"C[N+](C)(C)CCCCCCCCCC[N+](C)(C)C [DMB, Decamethonium bromide]",–,–,–,–,"devoid of internal structures, showing pycnotic and degenerative appearances",–,< 3,16035.38,failed to multiply further,7200,514.50,less than 10%,significant difference,significant (p < 0.05) growth inhibition,14,–,–
"CCCCCCCCCC[N+](C)(C)C.[Br-] [DTAB, Decyl trimethyl ammonium bromide]",–,–,–,significant (p < 0.05) growth inhibition,"devoid of internal structures, showing pycnotic and degenerative appearances",0.558,< 3,–,–,–,–,–,–,–,–,failed to multiply further,significant difference
